The full list was thinned out, with hits kept by preference.
UPR XBP1 act: activators of adaptive XBP1 UPR arm, primary screen, cell-based, CHO-XBP1 luciferase reporter, luminescence, uHTS; IRE1-XBP1 UPR activation; percent of tunicamycin response, DMSO as zero; activation, % at 20 µM; hit rate 0.33% among 330,000;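 active = versus positive control, 20 µM dose yields 30% or more activation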;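 note: 100% = tunicamycin at 10 µg/mL and 0% = DMSO only wells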
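incubation = overnight seeding at 37 °C, 6 h compound treatment at 37 °C | assay system = CHO-XBP1 cells stably carrying IRE1-XBP1-driven luciferase reporter | input = 1000 cells per well | detection = luciferase luminescence | dosing = single point, 20 µM final compound, 1% DMSO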
Jurkat NFkB inh: inhibitors of induced NF-kB luciferase reporter, primary screen, TCR NF-kB activation inhibitor project, cell-based, luminescence, uHTS | AID 435003, 2010 | hit rate 0.53% among 330,000 | Jurkat, PMA/ionomycin-induced NF-kB luciferase reporter | inhibition, % at 4 µM; in the data active = inhibition above about 50%
UPR CHOP act: activators of apoptotic CHOP UPR arm, primary screen, cell-based, CHO-CHOP luciferase reporter, luminescence, uHTS | UPR activation; percent of tunicamycin response over DMSO baseline | activation, % at 10 µM | AID 449763, 2010 | hit rate 0.34% among 330,000;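 active = at 10 µM dose, activation of 40% or more, normalized to positive control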;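 note: 100% = tunicamycin at 10 µg/mL and 0% = DMSO alone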
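Assay system: CHO-CHOP cells, stable luciferase reporter of PERK-eIF2a-CHOP signalling / Buffer or medium: F12 plus 10% serum / Compound dosing: one dose, 10 µM in 0.5% DMSO / Times: 6 h compound treatment, 37 °C / Technique: luciferase luminescence / Read-out: % reporter activation, DMSO baseline versus tunicamycin full activation / Benchmarks: tunicamycin and DMSO controls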
CHOP inh: inhibitors of CHOP promoter induction, primary screen, cell-based, unfolded protein response, luciferase reporter. CHO-K1 CHOP-promoter luciferase, tunicamycin-induced, 15-18 h. inhibition, % at 10 µM. hit rate 3.8% among 220,000. AID 2732, 2010;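 active = compounds that reduced the stress-induced luciferase reporter signal by more than about 70% of percent inhibition, limit read from the data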;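 note: 0% = tunicamycin plus vehicle and 100% = wells without tunicamycin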
697 NFkB inh: inhibitors of PMA/ionomycin-induced NF-kB reporter, 697 cells, primary screen, B-cell NF-kB inhibitor project, cell-based, luminescence, uHTS. inhibition, % at 4 µM. AID 435022, 2010. hit rate 0.33% among 330,000. 697 B-cell NF-kB luciferase reporter, 16 h; in the data active = inhibition above about 35%
Jurkat NFkB conf: PMA/ionomycin-induced NF-kB reporter inhibitors, Jurkat retest, confirmation, T-cell NF-kB inhibitor project, cell-based, luminescence, single concentration; shares compounds with Jurkat NFkB inh; hit rate 27% among 2,700; Jurkat NF-kB luciferase, 16 h; inhibition, % at 4 µM; AID 435020, 2010;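 active = inhibition reaching about 45% at 4 µM in either replicate, limit read from the data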;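 note: plate controls were PMA/ionomycin stimulated DMSO wells for no effect and unstimulated DMSO wells for full effect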
Starred values were filed as active, the others as inactive; . = not tested or not shown.

SMILES	UPR XBP1 act	Jurkat NFkB inh	UPR CHOP act	CHOP inh	697 NFkB inh	Jurkat NFkB conf
C=CCNc1nc(-c2ccc(Cl)cc2)cs1	-3	-157	4	21	-151	-27
O=C(c1cnn2c(C(F)F)cc(-c3ccccc3)nc12)N1CCc2ccccc21	2	3	-1	4	-15	.
Cc1ccc(C)c(N2CCN(C(=O)c3ccc(CS(=O)(=O)c4ccccc4C)o3)CC2)c1	3	19	0	.	-10	.
C=CCn1c(Oc2cc(C)ccc2C)nc2c1c(=O)n(C)c(=O)n2C	-1	54*	-3	19	-11	16
C[C@H](CO)N1C[C@H](C)[C@@H](CN(C)C(=O)Nc2ccc3c(c2)OCO3)Oc2ccc(NS(=O)(=O)c3cn(C)cn3)cc2C1=O	-1	13	2	.	6	.
O=C(Nc1cccc(NC(=O)c2cccs2)c1)c1ccc(Br)o1	-6	-15	-1	.	8	.
COc1ccc(C(=O)Nc2cccc(C(=O)N/N=C/c3ccc(OC)cc3OC)c2)cc1	-14	57*	-4	.	-14	2
Cc1cc(/C=C(/C#N)C(=O)Nc2ccccc2)c(C)n1-c1cccnc1	1	-98	3	-23	-10	.
Cc1ccc(-c2nc(CSCC(=O)N3CCN(C(=O)c4ccco4)CC3)c(C)o2)cc1	-4	-2	-1	35	8	.
Cc1ccc(CN2CC(C(=O)N3CC=C(c4ccccc4)CC3)CC2=O)cc1 (centres undefined)	-3	29	0	.	17	.
COc1cccc(-c2cc(=O)c3cc(NC(=O)c4ccc(Cl)cc4)ccc3[nH]2)c1	-3	78*	-1	-40	-36	14
O=C(Sc1cccc2cccnc12)c1ccc(F)cc1	-3	101*	69*	91*	-151	60*
COc1cc(/C=C2\CCC(C3CCCC3)C2=O)cc(OC)c1OC (centres undefined)	0	-47	7	.	-38	.
Clc1ccc2c(c1)C(C1=NCCN1)c1ccccc1CS2 (centres undefined)	1	63*	1	4	5	43*
Cc1ccc(NC(=O)Nc2ccc3c(c2)nc(C)n3C)cc1	-1	-117	0	-17	-115	.
CCN(CC)CCNC(=O)c1ccc2c(c1NCCO)C(=O)c1ccccc1C2=O	-7	86*	5	-15	-35	47*
Cc1nn(C(=O)c2ccco2)c(C)c1CN1C(=O)c2ccccc2C1=O	3	15	-2	62	5	.
COc1cccc(CN(C)C(=O)c2cc(COc3ccc4ncccc4c3)on2)c1	2	52*	2	46	19	46
CC(C)Nc1ccc(C(CC(N)=O)NC(=O)Cc2ccc(Br)cc2)cc1[N+](=O)[O-] (centres undefined)	0	84*	0	-15	-40	58*
Cc1ccc(C(C)C)c(OC/C(O)=C(\C#N)c2nc3ccccc3[nH]2)c1	-2	7	0	-11	-10	.
CCc1ccccc1NC(=O)c1ccc2c(O)c(S(=O)(=O)c3ccc(OC)cc3)c(=O)[nH]c2c1	1	-9	-1	.	-16	.
Cc1cc(C)n2nc(C(=O)N/N=C/c3cccc(Cl)c3)nc2n1	2	-3	1	-4	10	.
Cc1cc([N+](=O)[O-])ccc1NC(=O)CSc1nncn1-c1cccnc1	1	13	1	.	8	.
CC(=O)c1ccc(N/C=C/C(=O)c2ccc(Br)cc2)cc1	0	-96	5	.	-173	.
Cc1ccc2c(c1)C=CC(C#N)N2C(=O)c1ccccc1 (centres undefined)	-2	55*	-3	10	-40	43
Cc1ccc(CN=C(Nc2ccccc2)NC2CCCCC2)cc1	1	20	-1	10	-2	.
O=C(N[C@@H](Cc1ccccc1)C(=O)CCl)OCc1ccccc1	-13	83*	158*	-7	-37	48*
O=C(N/N=C/c1c(O)ccc2ccccc12)c1ccc(Br)o1	-1	52*	-2	.	-2	62*
COc1cccc(NC(=O)CSc2ccc3nnc(CCNC(=O)c4ccccc4)n3n2)c1	-1	12	-1	.	-13	.
Cc1ccc(C)c(C(=O)COC(=O)c2cc([N+](=O)[O-])ccc2N2CCOCC2)c1	2	26	2	.	-5	.

Assay outcomes (PubChem)
